Test results published in PubChem BioAssay.
Calls of active or inactive are those of the source. Rule as the data show it, unless noted: active = inhibition above about 30%; inactive = the rest.

Assays:
[1] = Her2 expression decrease, cell viability multiplex – SKBR3 breast tumor cells, AlphaScreen, ATP viability, primary screen (AID 461;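 active = Her2 level under about 52% in both replicate screens, with viability over 70% of control, limit read from the data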;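 as to Her2 level: lower value means less Her2 protein in the cells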;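 as to viability: percent of carrier control wells set as 100% viability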); details: SKBR3 Her2 protein level, 18-24 h, measured here: SKBR3 viability, ATP luminescence, at 10 µM
[2] = biological target: Receptor tyrosine-protein kinase erbB-2 (Homo sapiens) (UniProt P04626); assay: as above; details: 18-24 h, at 10 µM, stronger effect = lower value
[3] = reduced viability of SK-BR-3 breast cancer cells – cell-based, 24 h, human, pilot screen (AID 572;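 active = viability at or below 10% of carrier control in both of two separate runs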;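 also: compound exposure lasted between 18 and 24 h rather than exactly 24 h; 100% = carrier-treated control wells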); details: SK-BR-3 viability, CellTiter-Glo luminescence, at 10 µM, stronger effect = lower value
[4] = HUVEC growth inhibition – cell-based, human, primary screen (AID 575;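 active = viability at or below 30% in both replicate assays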;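 also: 100% = median of untreated cell wells with 0.1% DMSO on each plate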); details: HUVEC proliferation, CellTiter-Glo luminescence, 72 h; at 10 µM; stronger effect = lower value
Outline: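 Test system: primary human umbilical vein endothelial cells. Quantity: 1250 cells/well. Compound: single 10 µM dose, 0.1% DMSO, from 5x medium stock. Timing: 72 h treatment at 37 °C. Detection: ATP-based CellTiter-Glo luminescent read. Benchmarks: vehicle and MePR control wells. Format: 384-well plates coated with collagen.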

[5] = H69AR cell proliferation blockers – human, duplicate replicates, primary screen (AID 580;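 active = viability at or under a set limit in both replicates, limit being median viability minus 3 SD, cut at about 48% in these data, passing the limit was not always enough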;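 also: 100% = mean luminescence of untreated wells and 0% = no signal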); details: H69AR lung tumor cells viability, ATP luminescence, 72 h; at 10 µM; stronger effect = lower value
[6] = MRP1 drug-resistance reversers in H69AR cells – cell-based, doxorubicin co-treatment, pilot screen (AID 601;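 active = viability loss from added drug above about 55%, and viability with drug at most 40%, in both replicates, limit read from the data, passing the limit was not always enough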); details: CellTiter-Glo, 72 h, at 10 µM; for differential viability (reversal): stronger effect = higher value
[7] = yeast transport mutant growth inhibition pilot in 384-well plates, post-Golgi transport modulator project (AID 636; in the data active = inhibition above about 31%); details: absorbance 615 nm, about 18 h, stronger effect = higher value
[8] = growth suppression of yeast trafficking mutant, preliminary HTS, modulators of trafficking downstream of Golgi apparatus project, 1536-format plate, OD 615 nm (AID 637); details: yeast transport mutant growth, absorbance 615 nm, 18 h; stronger effect = higher value
[9] = H69AR cells + 2 uM doxorubicin, measured here: viability with 2 uM doxorubicin, stronger effect = lower value
[10] = H69AR cells, compound alone cytotoxicity

Chain of Receptor tyrosine-protein kinase erbB-2 (Homo sapiens) (P04626 whole entry, looked up): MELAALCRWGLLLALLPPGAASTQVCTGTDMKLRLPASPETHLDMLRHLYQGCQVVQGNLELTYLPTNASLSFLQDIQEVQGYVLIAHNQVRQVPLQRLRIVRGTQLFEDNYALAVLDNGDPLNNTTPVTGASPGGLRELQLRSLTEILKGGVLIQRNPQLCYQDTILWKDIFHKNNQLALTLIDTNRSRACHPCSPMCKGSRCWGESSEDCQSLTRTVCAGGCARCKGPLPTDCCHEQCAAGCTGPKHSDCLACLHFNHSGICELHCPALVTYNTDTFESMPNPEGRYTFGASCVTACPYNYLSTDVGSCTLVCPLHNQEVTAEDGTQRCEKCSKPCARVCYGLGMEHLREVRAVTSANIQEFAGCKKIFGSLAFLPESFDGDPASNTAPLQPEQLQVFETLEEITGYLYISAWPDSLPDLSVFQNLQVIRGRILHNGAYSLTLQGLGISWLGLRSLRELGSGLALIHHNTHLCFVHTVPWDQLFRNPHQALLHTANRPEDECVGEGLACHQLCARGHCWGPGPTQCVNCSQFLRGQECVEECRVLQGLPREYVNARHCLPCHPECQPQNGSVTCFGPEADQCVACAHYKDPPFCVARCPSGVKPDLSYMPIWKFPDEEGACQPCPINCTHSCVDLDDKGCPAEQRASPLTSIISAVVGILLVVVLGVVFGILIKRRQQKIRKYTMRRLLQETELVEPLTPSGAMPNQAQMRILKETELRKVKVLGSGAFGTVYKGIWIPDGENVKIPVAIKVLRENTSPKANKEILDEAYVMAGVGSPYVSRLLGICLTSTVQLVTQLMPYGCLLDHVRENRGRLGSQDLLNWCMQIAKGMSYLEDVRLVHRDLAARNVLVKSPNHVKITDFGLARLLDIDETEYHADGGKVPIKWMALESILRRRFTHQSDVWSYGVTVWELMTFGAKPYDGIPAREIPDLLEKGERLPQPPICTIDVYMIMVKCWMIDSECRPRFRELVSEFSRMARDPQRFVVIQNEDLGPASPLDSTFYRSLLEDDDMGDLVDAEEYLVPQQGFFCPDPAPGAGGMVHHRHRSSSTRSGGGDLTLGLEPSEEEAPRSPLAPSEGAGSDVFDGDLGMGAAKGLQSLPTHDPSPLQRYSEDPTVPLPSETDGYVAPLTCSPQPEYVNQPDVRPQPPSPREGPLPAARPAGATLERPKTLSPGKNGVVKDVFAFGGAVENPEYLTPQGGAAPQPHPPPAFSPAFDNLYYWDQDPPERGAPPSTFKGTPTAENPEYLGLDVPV

SMILES	viability [1] [%]	Her2 level [2]	viability [3]	viability [4]	viability [5]	differential viability (reversal) ([6]; H69AR cells + 2 uM doxorubicin)	viability [6, 9] [%]	viability [6, 10] [%]	inhibition [7]	inhibition [8]
Cn1c(SC/C=C/c2ccccc2)nnc1-c1cnccn1	80.5	102% (inactive)	80.5% (inactive)	114% (inactive)	94.3% (inactive)	10.3% (inactive)	84	94.3	2.27% (inactive)	-5.48% (inactive)
O=c1c2nnn(Cc3ccc(Cl)cc3)c2ncn1Cc1ccc(F)cc1	124	89.5% (inactive)	124% (inactive)	65.6% (inactive)	94.6% (inactive)	7.53% (inactive)	87.1	94.6	-9.86% (inactive)	1.75% (inactive)
FC(F)(F)c1nnc2ccc(NCn3nnc4ccccc43)nn12	102	89.5% (inactive)	102% (inactive)	83.1% (inactive)	92.9% (inactive)	4.94% (inactive)	88	92.9	-4.61% (inactive)	-1.75% (inactive)
O=C(CCn1c(=O)sc2ccccc21)Nc1cccnc1	104	92% (inactive)	104% (inactive)	96.8% (inactive)	99.6% (inactive)	8.59% (inactive)	91	99.6	-3.87% (inactive)	1.48% (inactive)
COc1ccc(C)cc1NC(=O)c1nc2nc(C)cc(C)n2n1	86	76% (inactive)	86% (inactive)	73% (inactive)	85.1% (inactive)	-1.54% (inactive)	86.6	85.1	-6.13% (inactive)	-1.11% (inactive)
CCCN(CCC)S(=O)(=O)c1ccc(C(=O)Nc2nnc(-c3cccc(OC)c3)o2)cc1	98.5	89% (inactive)	98.5% (inactive)	8.23% (active)	15.3% (active)	-7.05% (inactive)	22.3	15.3	-5.79% (inactive)	-1.64% (inactive)
CC(Oc1ccccc1)C(=O)NC1CCN(Cc2ccccc2)CC1 (stereo not given)	93	83% (inactive)	93% (inactive)	90.7% (inactive)	93.5% (inactive)	7.39% (inactive)	86.1	93.5	-5.6% (inactive)	3.65% (inactive)
CC(=O)N1CCc2cc(S(=O)(=O)NC(CC(C)C)C(=O)N3CCn4c3nc3ccccc34)ccc21 (stereo not given)	88.5	87.5% (inactive)	88.5% (inactive)	92% (inactive)	97.6% (inactive)	-3.44% (inactive)	101	97.6	-4.4% (inactive)	1.8% (inactive)
Cc1nnc(SCC(=O)Nc2ccc(Br)cn2)[nH]c1=O	118	85% (inactive)	118% (inactive)	98.7% (inactive)	98.3% (inactive)	4.71% (inactive)	93.6	98.3	1.84% (inactive)	8.17% (inactive)
Cc1ccc(S(=O)(=O)NCCN2CCOCC2)cc1C	88.5	93% (inactive)	88.5% (inactive)	91.7% (inactive)	86.1% (inactive)	-5.21% (inactive)	91.3	86.1	-0.52% (inactive)	-1.11% (inactive)
Cc1ccc(NC(=O)c2cc(S(=O)(=O)N3CCC4(CC3)OCCO4)ccc2F)cc1	101	143% (inactive)	101% (inactive)	90.7% (inactive)	99.3% (inactive)	2.58% (inactive)	96.7	99.3	1.97% (inactive)	-11% (inactive)
Cn1cccc1Cc1nnc(SCC(=O)Nc2ccccc2F)n1-c1ccc(F)cc1	87.5	99.5% (inactive)	87.5% (inactive)	103% (inactive)	98.2% (inactive)	-2.87% (inactive)	101	98.2	-1.28% (inactive)	-6.5% (inactive)
CC(Oc1ccccc1)C(=O)N1CCCc2ccccc21 (stereo not given)	101	104% (inactive)	101% (inactive)	95.4% (inactive)	94.3% (inactive)	4.51% (inactive)	89.8	94.3	-1.76% (inactive)	-4.33% (inactive)
COc1ccccc1OCC(=O)NCC1CCCCC1	94.5	114% (inactive)	94.5% (inactive)	93.2% (inactive)	109% (inactive)	23.4% (inactive)	85.2	109	-3.29% (inactive)	-9.33% (inactive)
COc1ccc(NC(=O)CN(c2ccc(C)cc2)S(C)(=O)=O)c(OC)c1	90	118% (inactive)	90% (inactive)	84.8% (inactive)	101% (inactive)	11.9% (inactive)	89.4	101	-2.63% (inactive)	-3.5% (inactive)
c1ccc(-c2nnc(OCCN3CCOCC3)c3ccccc23)cc1	112	118% (inactive)	112% (inactive)	87.3% (inactive)	84.2% (inactive)	-5.76% (inactive)	89.9	84.2	-4.08% (inactive)	2.62% (inactive)
O=C(NCN1CCCCC1)c1cnccn1	95.5	86% (inactive)	95.5% (inactive)	103% (inactive)	89.9% (inactive)	-16.5% (inactive)	106	89.9	-2.47% (inactive)	-1.15% (inactive)
COc1ccccc1OCC(=O)N1CCNC1=O	90	96.5% (inactive)	90% (inactive)	84% (inactive)	102% (inactive)	12.2% (inactive)	90	102	-1.73% (inactive)	-0.98% (inactive)
CSc1nnc2c3ccccc3n(CCc3ccccc3)c2n1	90	100% (inactive)	90% (inactive)	68.6% (inactive)	89.4% (inactive)	3.33% (inactive)	86.1	89.4	-1.35% (inactive)	46.2% (active)
COc1cc(OC)c(-c2nn3c(C4CCCCC4)nnc3s2)cc1OC	102	116% (inactive)	102% (inactive)	80.8% (inactive)	77.5% (inactive)	-2% (inactive)	79.5	77.5	-0.52% (inactive)	2.3% (inactive)
O=c1c2cc(Cl)ccc2[nH]c(=S)n1Cc1ccco1	84.5	81% (inactive)	84.5% (inactive)	93.6% (inactive)	86.7% (inactive)	-1.27% (inactive)	88	86.7	-8.13% (inactive)	10.2% (inactive)
CCCCC(CC)CNC(=O)C1CCCN(S(=O)(=O)c2cnc[nH]2)C1 (stereo not given)	91.5	95.5% (inactive)	91.5% (inactive)	105% (inactive)	92.2% (inactive)	-1.91% (inactive)	94.1	92.2	-2.67% (inactive)	2.79% (inactive)
CCN(C(=O)CCc1nc(-c2ccccc2F)no1)c1cc(OC)ccc1OC	87.5	130% (inactive)	87.5% (inactive)	68.1% (inactive)	92.4% (inactive)	-2.4% (inactive)	94.8	92.4	1.71% (inactive)	0.33% (inactive)
COc1cc(Br)cc(/C=N/c2ncn[nH]2)c1O	134	89% (inactive)	134% (inactive)	35.2% (inactive)	86.6% (inactive)	-17.5% (inactive)	104	86.6	-4.81% (inactive)	-3.44% (inactive)
CC(=O)c1nnn(-c2nc(N3CCCC3)nc(N(c3ccccc3)c3ccccc3)n2)c1C	87	76% (inactive)	87% (inactive)	97.8% (inactive)	82.7% (inactive)	5.7% (inactive)	77	82.7	-2.89% (inactive)	-3.45% (inactive)
CSCCC(C(=O)Nc1ccc2c(c1)OCO2)N1C(=O)c2ccccc2C1=O (stereo not given)	91	79% (inactive)	91% (inactive)	88.1% (inactive)	96.4% (inactive)	4.44% (inactive)	92	96.4	-1.3% (inactive)	-1.43% (inactive)
O=C(O)C1CCCCC1C(=O)NCCc1ccccc1 (stereo not given)	87.5	104% (inactive)	87.5% (inactive)	103% (inactive)	99.2% (inactive)	7.15% (inactive)	92	99.2	0.55% (inactive)	10.3% (inactive)
Cc1cccc(N(CC(N)=O)S(C)(=O)=O)c1C	102	100% (inactive)	102% (inactive)	107% (inactive)	92% (inactive)	4.79% (inactive)	87.2	92	-2.76% (inactive)	0.82% (inactive)
Cc1ccc(NC(=O)C2CC=CCC2C(=O)N2CCCCC2)cc1 (stereo not given)	71	76.5% (inactive)	71% (inactive)	95.7% (inactive)	95.7% (inactive)	12.5% (inactive)	83.2	95.7	-5.54% (inactive)	-1.31% (inactive)
